The nature of series [1]: Inhibition of EGFP-fused MERS-CoV spike protein mediated cell-cell fusion between viral protein expressing human 293T cells and human HuH7 target cells after 4 hrs by inverted fluorescence microscopic analysis. Details: species or system Middle East respiratory syndrome-related coronavirus. An outline of the steps: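 Huh-7 target cells expressing DPP4 were seeded at 5 × 10^4/well and kept at 37 °C for 5 h. Inhibitors were added, then 293T effector cells co-expressing S protein and EGFP (1 × 10^4/well); 293T/EGFP-only cells served as negative control. After 4 h coculture at 37 °C, fused and unfused cells were counted by fluorescence microscopy.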

A short description of series [2]: Inhibition of MERS-CoV spike protein mediated cell-cell fusion between viral protein expressing human 293T cells and human HuH7 target cells assessed as decrease in pseudovirus infection preincubated with virus for 1 hr followed by HuH7 cells addition measured after 48 hrs by luciferase reporter gene assay. Details: species or system Middle East respiratory syndrome-related coronavirus. An outline of the steps: (§1)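 Graded peptide concentrations were preincubated with luciferase-reporter pseudovirus bearing MERS-CoV S for 1 h at room temperature. The mixture was added to Huh-7 or Calu-3 cells, with medium refreshed at 12 h. After a further 48 h at 37 °C, luciferase was read. Values are from three independent experiments, mean ± SD.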

Series [3] is described as follows: Inhibition of MERS-CoV spike protein mediated cell-cell fusion between viral protein expressing human 293T cells and human Calu3 target cells assessed as decrease in pseudovirus infection preincubated with virus for 1 hr followed by HuH7 cells addition measured after 48 hrs by luciferase reporter gene assay. Details: species or system Middle East respiratory syndrome-related coronavirus. The method in brief:
as §1

Series [4] in a line: Binding affinity to NHR peptide HR1P in pH 7.2 phosphate buffer assessed as formation of alpha-helical complex at 50 uM after 30 mins by CD spectroscopic method. An outline of the steps:
(§2)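 Peptides were at 50 µM final in 50 mM PBS, pH 7.2. Equimolar HR1P/peptide mixtures were incubated at 25 °C for 30 min before CD scanning. α-Helicity was taken from [θ]222, where -33,000 deg cm2/dmol = 100% helix.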

Series [5] in a line: Cytotoxicity against human HuH7 cells after 48 hrs by CCK-8 assay. The series is classed as cell-based, Huh-7. The method in brief:
(§3)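 Cells (1 × 10^5 per well) were preincubated at 37 °C for 12 h, then given graded peptide concentrations. After 48 h at 37 °C, CCK-8 was added and absorbance at 450 nm was read 2 h later.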

A further series relates to Calu-3. The series can be described thus: Cytotoxicity against human Calu3 cells at 100 uM after 48 hrs by CCK-8 assay. The conditions noted are these: calu-3, 48 h. In kind it is cell-based. The method in brief: as §3
Series [6] is described as follows: Binding affinity to NHR peptide HR1P in pH 7.2 phosphate buffer assessed as thermal unfolding transition at 50 uM after 30 mins by CD spectroscopic method. The method in brief:
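Equimolar HR1P/peptide mixtures, 50 µM final in 50 mM PBS pH 7.2, were preincubated at 25 °C for 30 min. Thermal denaturation was followed by CD at 222 nm over a 10–90 °C gradient at 2 °C/min.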

Series [7] can be described thus: Binding affinity to NHR peptide HR1P in pH 7.2 phosphate buffer at 250 uM after 30 mins by sedimentation velocity analysis. The method in brief: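 HR1P/peptide mixtures at 250 µM in 50 mM PBS were incubated at 25 °C for 30 min. After an initial scan at 3000 rpm for 10 min, sedimentation velocity was run at 60,000 rpm, 280 nm, 20 °C, for 7 h. Weight-averaged molecular weights were obtained by fitting.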

Series [8] can be described thus: Binding affinity to NHR peptide HR1P in pH 7.2 phosphate buffer at 200 uM after 30 mins by N-PAGE analysis. The method in brief: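 Stapled peptide and HR1P, each 200 µM (in 50 mM PBS or ddH2O), were incubated together at 25 °C for 30 min. Samples in Tris-glycine native sample buffer were run on an 18% Tris-glycine gel (pH 8.3 buffer) at 120 V for 3 h at room temperature and stained with Coomassie blue R250.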

Series [9] is described as follows: Binding affinity to NHR peptide HR1P in pH 7.2 phosphate buffer at 50 uM after 30 mins by CD spectroscopic method. An outline of the steps: as §2
Where [10] appears, read: Middle East respiratory syndrome-related coronavirus.

Activity calls are given as the source filed them. The calls are words filed in the database; no cut-off is given here. Where a SMILES comes first, the peptide text is derived from it. Bridges are numbered along the chain shown (N, C = ends). [ ]: non-standard residue; d: D form. S5 = C=CCCC[C@](C)(N)C(=O)O; Nle = CCCC[C@H](N)C(=O)O

In the case of `CSCC[C@H](NC(=O)[C@H](CCC(=O)O)NC(=O)[C@H](Cc1ccc(O)cc1)NC(=O)[C@@H](NC(=O)[C@H](CC(C)C)NC(=O)[C@H](CC(=O)O)NC(=O)[C@H](CC(C)C)NC(C)=O)[C@@H](C)O)C(=O)N[C@@H](CC(C)C)C(=O)N[C@@H](CO)C(=O)N[C@@H](CC(C)C)C(=O)N[C@@H](CCC(N)=O)C(=O)N[C@@H](CCC(N)=O)C(=O)N[C@H](C(=O)N[C@H](C(=O)N[C@@H](CCCCN)C(=O)N[C@@]1(C)CCC/C=C\CCC[C@@](C)(C(=O)N[C@@H](Cc2ccc(O)cc2)C(N)=O)NC(=O)[C@H](CCC(=O)O)NC(=O)[C@H](CC(N)=O)NC(=O)[C@H](CC(C)C)NC1=O)C(C)C)C(C)C`, the concentration for a half-maximal effect (EC50) in [1] was found to be 330 nM; in series [2] (setting [10]), 970 nM; in [3] (setting [10]), 1580 nM. In addition, the Activity was 45.6% in [4] and “Non-Toxic” with Calu-3. In addition, in [5], the CC50 at 48 h was greater than 100000 nM. Moreover, the melting temperature (Tm) in [6] stood at 76.4 °C. Besides, the result in series [7] and in [8] was Active.
`CC[C@H](C)[C@H](NC(=O)[C@H](Cc1ccc(O)cc1)NC(=O)[C@H](CO)NC(=O)[C@H](CCC(=O)O)NC(=O)[C@H](CCC(=O)O)NC(=O)[C@H](CC(C)C)NC(=O)[C@H](CCCCN)NC(=O)[C@H](CCCCN)NC(=O)[C@@H](NC(=O)[C@@H](NC(=O)[C@H](CCC(=O)O)NC(=O)[C@H](CCC(=O)O)NC(=O)[C@H](CC(C)C)NC(=O)[C@H](CCCCN)NC(=O)[C@H](CCCCN)NC(=O)[C@H](CCSC)NC(=O)[C@H](CCC(=O)O)NC(=O)[C@H](Cc1ccc(O)cc1)NC(=O)[C@H](CCC(=O)O)NC(=O)[C@H](CC(C)C)NC(=O)[C@H](CC(=O)O)NC(=O)[C@H](CC(C)C)NC(=O)[C@H](CC(C)C)NC(=O)[C@@H](NC(=O)[C@@H](NC(=O)[C@H](CC(N)=O)NC(=O)[C@@H](NC(=O)[C@H](CCC(N)=O)NC(=O)[C@@H](NC(=O)[C@H](CC(C)C)NC(=O)[C@H](CO)NC(C)=O)[C@@H](C)O)[C@@H](C)CC)[C@@H](C)O)[C@@H](C)O)C(C)C)C(C)C)C(=O)N[C@@H](CC(=O)O)C(=O)N[C@@H](CC(C)C)C(=O)N[C@@H](CCCCN)C(=O)N[C@@H](CCC(=O)O)C(=O)N[C@@H](CC(C)C)C(N)=O`: the concentration giving a half-maximal response (EC50) in [1] came to 750 nM; in series [2] (setting [10]), 1070 nM. For the same molecule, the 50% cytotoxic concentration (CC50) at 48 h in series [5] was greater than 100000 nM.
On to `CSCC[C@@H]1NC(=O)[C@H](CCC(=O)O)NC(=O)[C@H](Cc2ccc(O)cc2)NC(=O)[C@@](C)(NC(=O)[C@H](CC(C)C)NC(=O)[C@H](CC(=O)O)NC(=O)[C@H](CC(C)C)NC(C)=O)CCC/C=C\CCC[C@@](C)(C(=O)N[C@@H](CO)C(=O)N[C@@H](CC(C)C)C(=O)N[C@@H](CCC(N)=O)C(=O)N[C@@H](CCC(N)=O)C(=O)N[C@H](C(=O)N[C@H](C(=O)N[C@@H](CCCCN)C(=O)N[C@@H](C)C(=O)N[C@@H](CC(C)C)C(=O)N[C@@H](CC(N)=O)C(=O)N[C@@H](CCC(=O)O)C(=O)N[C@@H](CO)C(=O)N[C@@H](Cc2ccc(O)cc2)C(N)=O)C(C)C)C(C)C)NC1=O`, for which the EC50 in [1] was greater than 50000 nM. Also, the outcome in [9] was inactive.
The like results for `CSCC[C@H](NC(=O)[C@H](CCC(=O)O)NC(=O)[C@]1(C)CCC/C=C\CCC[C@](C)(NC(C)=O)C(=O)N[C@@H](CC(=O)O)C(=O)N[C@@H](CC(C)C)C(=O)N[C@@H]([C@@H](C)O)C(=O)N1)C(=O)N[C@@H](CC(C)C)C(=O)N[C@@H](CO)C(=O)N[C@@H](CC(C)C)C(=O)N[C@@H](CCC(N)=O)C(=O)N[C@@H](CCC(N)=O)C(=O)N[C@H](C(=O)N[C@H](C(=O)N[C@@H](CCCCN)C(=O)N[C@@H](C)C(=O)N[C@@H](CC(C)C)C(=O)N[C@@H](CC(N)=O)C(=O)N[C@@H](CCC(=O)O)C(=O)N[C@@H](CO)C(=O)N[C@@H](Cc1ccc(O)cc1)C(N)=O)C(C)C)C(C)C` were, in that order, greater than 50000 nM and “inactive”.
Turning to `CSCC[C@H](NC(=O)[C@H](CCC(=O)O)NC(=O)[C@H](Cc1ccc(O)cc1)NC(=O)[C@@H](NC(=O)[C@H](CC(C)C)NC(=O)[C@H](CC(=O)O)NC(=O)[C@H](CC(C)C)NC(C)=O)[C@@H](C)O)C(=O)N[C@@H](CC(C)C)C(=O)N[C@@H](CO)C(=O)N[C@@H](CC(C)C)C(=O)N[C@@H](CCC(N)=O)C(=O)N[C@@]1(C)CCC/C=C\CCC[C@@](C)(C(=O)N[C@@H](CC(C)C)C(=O)N[C@@H](CC(N)=O)C(=O)N[C@@H](CCC(=O)O)C(=O)N[C@@H](CO)C(=O)N[C@@H](Cc2ccc(O)cc2)C(N)=O)NC(=O)[C@H](CCCCN)NC(=O)[C@H](C(C)C)NC(=O)[C@H](C(C)C)NC1=O` (Ac-LDLTYEMLSLQ[S5]VVK[S5]LNESY-NH2; staple (Z) 12-16), the EC50 turned out to be 260 nM in [1], 3030 nM in series [2] (setting [10]) and 2210 nM in [3] (setting [10]). Moreover, the Activity in series [4] was 35.5%; in the series on Calu-3, “Non-Toxic”. The same molecule returned a half-maximal cytotoxic concentration (CC50) at 48 h in series [5] greater than 100000 nM. In addition, the Tm in series [6] turned out to be 71.1 °C. Further, the outcome in [7] and in series [8] was Active.
In series [1], `CSCC[C@H](NC(=O)[C@H](CCC(=O)O)NC(=O)[C@H](Cc1ccc(O)cc1)NC(=O)[C@@H](NC(=O)[C@H](CC(C)C)NC(=O)[C@H](CC(=O)O)NC(=O)[C@H](CC(C)C)NC(C)=O)[C@@H](C)O)C(=O)N[C@@H](CC(C)C)C(=O)N[C@@]1(C)CCC/C=C/CCC[C@@](C)(C(=O)N[C@H](C(=O)N[C@@H](CCCCN)C(=O)N[C@@H](C)C(=O)N[C@@H](CC(C)C)C(=O)N[C@@H](CC(N)=O)C(=O)N[C@@H](CCC(=O)O)C(=O)N[C@@H](CO)C(=O)N[C@@H](Cc2ccc(O)cc2)C(N)=O)C(C)C)NC(=O)[C@H](CCC(N)=O)NC(=O)[C@H](CCC(N)=O)NC(=O)[C@H](CC(C)C)NC1=O` (Ac-LDLTYEML[S5]LQQ[S5]VKALNESY-NH2; staple (E) 9-13) came in with a concentration for a half-maximal effect (EC50) greater than 50000 nM. Also, the result in series [9] was inactive.
`CSCC[C@H](NC(=O)[C@H](CCC(=O)O)NC(=O)[C@H](Cc1ccc(O)cc1)NC(=O)[C@@H](NC(=O)[C@H](CC(C)C)NC(=O)[C@H](CC(=O)O)NC(=O)[C@H](CC(C)C)NC(C)=O)[C@@H](C)O)C(=O)N[C@@]1(C)CCC/C=C\CCC[C@@](C)(C(=O)N[C@H](C(=O)N[C@H](C(=O)N[C@@H](CCCCN)C(=O)N[C@@H](C)C(=O)N[C@@H](CC(C)C)C(=O)N[C@@H](CC(N)=O)C(=O)N[C@@H](CCC(=O)O)C(=O)N[C@@H](CO)C(=O)N[C@@H](Cc2ccc(O)cc2)C(N)=O)C(C)C)C(C)C)NC(=O)[C@H](CCC(N)=O)NC(=O)[C@H](CC(C)C)NC(=O)[C@H](CO)NC1=O` (Ac-LDLTYEM[S5]SLQ[S5]VVKALNESY-NH2; staple (Z) 8-12) displayed an EC50 in series [1] of 10700 nM. For the same molecule, the melting temperature (Tm) in series [6] lay in the range of 56.6 to 66.6 °C.
Consider `CCCC[C@H](NC(=O)[C@H](CCC(=O)O)NC(=O)[C@H](Cc1ccc(O)cc1)NC(=O)[C@@H](NC(=O)[C@H](CC(C)C)NC(=O)[C@H](CC(=O)O)NC(=O)[C@H](CC(C)C)NC(C)=O)[C@@H](C)O)C(=O)N[C@@H](CC(C)C)C(=O)N[C@@H](CO)C(=O)N[C@@H](CC(C)C)C(=O)N[C@@H](CCC(N)=O)C(=O)N[C@@]1(C)CCC/C=C\CCC[C@@](C)(C(=O)N[C@@H](CC(C)C)C(=O)N[C@@H](CC(N)=O)C(=O)N[C@@H](CCC(=O)O)C(=O)N[C@@H](CO)C(=O)N[C@@H](Cc2ccc(O)cc2)C(N)=O)NC(=O)[C@H](CCCCN)NC(=O)[C@H](C(C)C)NC(=O)[C@H](C(C)C)NC1=O` (Ac-LDLTYE[Nle]LSLQ[S5]VVK[S5]LNESY-NH2; staple (Z) 12-16), for which the EC50 in [1] worked out at 630 nM; in series [2], 2800 nM; in series [3] it was 2570 nM. The same molecule returned a cytotoxic concentration (CC50) at 48 h in series [5] greater than 100000 nM. In addition, the Activity entry in the series with Calu-3 is recorded as “Non-Toxic”.

Source of the values: ChEMBL document CHEMBL4118106 (J Med Chem, 2018).
